Assay outcomes deposited in PubChem BioAssay by several laboratories.
A selection: hits, their analogues and other compounds. The true share with any hit is near 1.9%.
Neddyl block – blocks human cullin neddylation | TR-FRET cullin neddylation, biochemical | inhibition, % at 25 µM | hit rate 0.58% among 360,000 | AID 651699; in the data active means inhibition above about 36%
Target sequence (P61081 whole entry, looked up): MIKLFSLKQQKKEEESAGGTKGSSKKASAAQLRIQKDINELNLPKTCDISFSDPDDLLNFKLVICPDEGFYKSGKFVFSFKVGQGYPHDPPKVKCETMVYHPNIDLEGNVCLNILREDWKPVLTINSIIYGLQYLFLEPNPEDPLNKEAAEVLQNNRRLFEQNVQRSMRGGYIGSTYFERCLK
Target sequence (Q13564 whole entry, looked up): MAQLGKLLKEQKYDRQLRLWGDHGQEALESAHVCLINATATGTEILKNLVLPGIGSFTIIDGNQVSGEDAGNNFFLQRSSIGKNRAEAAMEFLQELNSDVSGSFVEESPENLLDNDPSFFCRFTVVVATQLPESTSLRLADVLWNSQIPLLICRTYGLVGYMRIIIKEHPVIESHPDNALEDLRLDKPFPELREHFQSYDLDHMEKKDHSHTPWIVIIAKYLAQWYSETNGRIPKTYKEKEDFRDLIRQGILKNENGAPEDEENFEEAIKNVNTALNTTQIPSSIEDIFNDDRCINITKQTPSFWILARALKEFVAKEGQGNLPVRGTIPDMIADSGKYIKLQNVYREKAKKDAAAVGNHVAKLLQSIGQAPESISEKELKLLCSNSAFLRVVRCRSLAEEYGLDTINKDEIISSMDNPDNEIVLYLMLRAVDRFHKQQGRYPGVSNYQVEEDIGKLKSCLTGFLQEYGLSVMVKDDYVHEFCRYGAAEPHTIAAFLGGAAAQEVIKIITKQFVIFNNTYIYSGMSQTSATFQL
Calb FLC – affects C. albicans growth with fluconazole. C. albicans CaCi-2 + fluconazole, Alamar Blue growth, 48 h. growth inhibition, % (test concentration not listed). hit rate 0.57% among 300,000. AID 1979;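 active means growth inhibition above about 58% in most replicates, limit read from the data, passing the limit was not always enough; inconclusive means exactly half the replicates above a set limit; inactive means most replicates below a set limit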;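 further: all wells also contain fluconazole at 8 µg/ml as a sub-toxic cotreatment; 0% = median of DMSO wells and 100% = median of geldanamycin control wells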
FXN GAA850 act – frataxin GAA850 promoter activation | AID 540364 | activation, % at 6 µM | HEK293 lucGAA850 FXN promoter luciferase reporter, 24 h; percent of 10 µM SAHA response | hit rate 0.56% among 360,000;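 active means activation above the average of all compounds screened plus 3 SD, cutoff fixed separately per campaign, cut at about 7.5% in these data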;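 further: 0% = DMSO wells and 100% = 10 µM SAHA wells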
proCasp7 act – counter-screen for procaspase-3 activators: activators of human procaspase-7; P55210; recombinant procaspase-7, Ac-DEVD-pNA absorbance 405 nm; D23A/D198A/D206A triple mutant, cannot self-cleave; scale: DMSO 0, 5 µM enzyme 100; activation, % at 8.5 µM; hit rate 0.093% among 330,000;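 active means percent activation above the screen-wide mean plus 3 SD, cut at about 25% in these data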
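Assay system: Uncleavable procaspase-7 mutant enzyme / Input: 2 µM procaspase-7 mutant as dispensed / Dosing: single nominal 8.5 µM compound dose, 0.8% DMSO final / Timing: 1 h enzyme–compound preincubation and 2 h substrate reaction, both 25 °C / Detection: p-Nitroaniline absorbance at 405 nm, read at 0 and 120 min / Replication: singlicate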
proCasp3 act – activates human procaspase-3; P42574; recombinant procaspase-3 D3A, Ac-DEVD-pNA absorbance 405 nm; activation, % at 8.5 µM; hit rate 0.11% among 330,000; AID 463141;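 active means activation above the mean of all tested compounds plus 3 SD, cut at about 21% in these data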;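 further: 0% = DMSO alone and 100% = DMSO wells spiked with extra 5 µM PC-3 D3A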
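Assay system – Procaspase-3 D3A mutant · Benchmarks – DMSO low control, extra-enzyme high control · Technique – 405 nm absorbance of p-nitroaniline, reads at 0 and 120 min · Doses – 8.5 µM nominal · Measure – % activation between DMSO and enzyme-spiked controls · Also added – Ac-DEVD-pNA chromogenic peptide substrate · Schedule – 1 h compound preincubation, 2 h substrate hydrolysis at 25 °C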
HIF act – HIF pathway transcriptional activation | U2OS HRE-luciferase reporter, luminescence; normalized: DMSO 0%, desferrioxamine 100% | activation, % at 7.5 µM (by protocol) | hit rate 0.32% among 300,000 | AID 1910;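 active means mean activation of at least 10% of the iron chelator positive control signal, with at least half of replicates also reaching 10%; inconclusive means mean and replicate majority disagree about reaching 10%; inactive means mean and most replicates under 10%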
PC3 D3A act – activates human procaspase-3, dual activator counter-screen; AID 493114; 290 tested, under 10 active; activation, % at 8.5 µM; recombinant PC-3 D3A, Ac-DEVD-pNA absorbance 405 nm; aspartates 9, 28, 175 changed to alanine; 100% = enzyme control; shares compounds with proCasp7 act;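 active means mean percent activation across triplicates above a set limit taken from the earlier primary procaspase-3 screen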;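 further: 0% = DMSO wells and 100% = DMSO wells with 5 µM added PC-3 D3A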
Procasp7 act – activates human procaspase-7, confirming dual procaspase activators; activation, % at 8.5 µM; recombinant procaspase-7, Ac-DEVD-pNA absorbance 405 nm; D23A/D198A/D206A mutant that cannot self-cleave; 290 tested, under 10 active; shares compounds with proCasp7 act;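 active means mean activation above a set limit carried over from the earlier primary screen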;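 further: 0% = DMSO only and 100% = DMSO with added 5 µM PC-7 enzyme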
Active calls of the source: *; ? = inconclusive; · = not tested or not shown.

SMILES | Neddyl block | Calb FLC | FXN GAA850 act | proCasp7 act | proCasp3 act | HIF act | PC3 D3A act | Procasp7 act
CCOCC(=O)Nc1nc2ccc(OCC)cc2s1 | -6 | -4 | 3 | 6 | 5 | 3 | · | ·
COC(=O)CCc1c(C)nc(N)[nH]c1=O | -5 | 3 | 2 | 7 | 8 | 0 | · | ·
CCN(CC)c1ccc(/C=N/NC(=S)NCc2ccc(OC)cc2)cc1 | · | ? | 3 | 37* | 44* | 1 | -30 | -30
COCc1nnc(NC(=O)CCSc2ccccc2)s1 | 0 | -30 | 0 | 27* | 1 | 2 | 4 | 0
CCN(CC)c1ccc(/C=N/NC(=O)c2nnn(-c3nonc3N)c2C(C)C)c(O)c1 | · | ? | -10 | 44* | 59* | 89* | -30 | -35
CC(=O)Nc1ccc(C2=NN(c3ccccc3)C(c3ccccc3)C2)cc1 (stereo not drawn) | · | -1 | -1 | 46* | 218* | -10 | -28 | -36
COc1ccc(OC)c2sc(N3CCc4ccccc4C3)nc12 | 7 | 9 | 5 | 3 | -2 | 1 | · | ·
COc1ccc(CC(=O)N(C)Cc2ccc(OC(F)F)cc2)cc1S(=O)(=O)N1CCOCC1 | -8 | · | 3 | · | · | · | · | ·
COc1ccccc1CNC(=O)CCNS(=O)(=O)c1ccc2c(c1)CC(C)N2C(C)=O (stereo not drawn) | 7 | -15 | -2 | 7 | 4 | 0 | · | ·
CC(=O)C1=CCC(c2ccccc2)N(S(C)(=O)=O)C1 (stereo not drawn) | -5 | · | · | · | · | · | · | ·
OC[C@@H]1[C@@H](c2ccccc2)C(c2ccc(F)cc2)=NN1c1ccccc1 | · | · | 1 | 29* | 16 | · | -29 | -35
CC(C)O/C(=N/S(=O)(=O)c1ccc(Cl)cc1)c1ccccc1 | -5 | · | -3 | · | · | · | · | ·
COc1ccc(NC(=O)C2Cc3c(-c4ccc5c(c4)OCO5)ccnc3O2)cc1OC (stereo not drawn) | · | · | -3 | · | · | · | · | ·
COc1ccc(C2C3=C(CC(C)(C)CC3=O)Nc3c2c(=O)[nH]c(=O)n3Cc2ccccc2)cc1OC (stereo not drawn) | 44* | -10 | -4 | 26* | 12 | -7 | -27 | -34
Cc1ccc2nsnc2c1NC(=O)CCc1ccccc1 | 4 | -26 | 1 | 1 | 1 | 0 | · | ·
Cn1c(CC(=O)Nc2ccccc2F)nnc1SCC(=O)Nc1nncs1 | 4 | 4 | 0 | 38* | 0 | 0 | 3 | -1
COc1ccc2sc(-c3ccc(N(C)C)cc3)c(C#CC(C)(C)O)c2c1 | · | · | 6 | 70* | 49* | · | -30 | -36
CCN(CC)c1ccc(-c2nn3c(-c4ccccc4OC)nnc3s2)cc1 | · | 48 | 7 | 33* | -1 | 1 | -31 | -36
Cc1ccc(NC(=O)C2CC(=O)N(c3ccccc3Cl)C2)cc1S(=O)(=O)N1CCOCC1 (stereo not drawn) | -22 | · | 3 | · | · | · | · | ·
CC(=O)Nc1ccc(C2CC(c3ccc(Cl)cc3)=NN2c2ccccc2)cc1 (stereo not drawn) | · | -79 | 4 | 136* | 163* | 0 | -28 | -34
O=C(Nc1ccc(Cc2ccncc2)cc1)C1CCC(N2C(=O)C3C4C=CC(C5CC45)C3C2=O)CC1 (stereo not drawn) | 13 | -7 | -1 | 30* | -6 | 0 | 2 | 27*
CCN(CC)C(=O)COC(=O)c1cc(-c2ccc(OC)cc2)nc2ccccc12 | · | 7 | 1 | 16 | 6 | 0 | · | ·
C=CCNc1nc(C(=O)OCC(=O)c2ccc(Cl)cc2)cs1 | -10 | 0 | 3 | -21 | -5 | -16 | · | ·
CC(C)CNc1ncnc2c1ncn2[C@H]1CN(CCN2CCOCC2)C[C@@H](CO)O1 | -5 | · | -1 | · | · | · | · | ·
O=c1oc2ccc3ccccc3c2cc1-c1nc2ccccc2o1 | · | -9 | -1 | 28* | -2 | 0 | -30 | -35
SMILES | Neddyl block | Calb FLC | FXN GAA850 act | proCasp7 act | proCasp3 act | HIF act | PC3 D3A act | Procasp7 act
COc1ccc(-c2nc3c4ccccc4ccn3c2CN2CCCCC2)cc1 | 27 | ? | 1 | -7 | 1 | 2 | · | ·
COc1ccc(OC)c2sc(N3CCCCC3)nc12 | 26 | 2 | 2 | 28* | -1 | 3 | 5 | -2
COc1cccc(NC(=O)C2(C)CCN2CCc2ccccc2)c1 (stereo not drawn) | 0 | · | 1 | · | · | · | · | ·
COC(=O)[C@]12CCCCC=C1N(CCC1=CCCCC1)C(=O)[C@H](CC(=O)NCc1cccc(C(F)(F)F)c1)C2 | -3 | · | · | · | · | · | · | ·
CCOP(=O)(OCC)c1nc(-c2cccc3ccccc23)oc1NCc1ccc(OC)cc1 | · | -5 | 1 | 61* | 36* | 0 | -29 | -36
Cc1ccc(F)cc1C(=O)N1CCCC(c2cc(C(=O)NCc3ccc(F)cc3)no2)C1 (stereo not drawn) | 4 | · | -1 | · | · | · | · | ·
Oc1ccc(C2=NN(c3ccccc3)C(c3ccc(F)cc3)C2)cc1 (stereo not drawn) | · | -8 | 2 | 36* | 20 | 0 | -30 | -35
CCOC(=O)C1=C(C)NC(=O)NC1c1ccc(N2CCC(c3ccccc3)=N2)cc1 (stereo not drawn) | · | 0 | -4 | 72* | 31* | -1 | -30 | -36
COc1ccc(N(C(=O)c2ccncc2)S(=O)(=O)c2ccc3c4c(cccc24)C(=O)N3C)cc1 | -7 | 3 | 0 | 32* | -4 | 0 | -28 | -34
O=c1c(O)c(-c2ccc3c(c2)OCO3)oc2ccccc12 | · | 27 | 3 | 30* | 37* | 3 | 23* | 19
NS(=O)(=O)c1ccc(NC(=O)/C=C/c2cn(-c3ccccc3)nc2-c2cccc(Cl)c2)cc1 | 30 | -7 | -1 | 72* | 55* | -2 | -28 | -6
CCOC(=O)c1nc(Nc2cc(Cl)ccc2OC)c2ccccc2n1 | · | -3 | 0 | 26* | 8 | 0 | -25 | -33
CCOc1ccc(-n2c(SCC(=O)Nc3ccc(OC)cc3)nc3c(c2=O)SCC3)cc1 | -20 | 12 | 0 | 68* | 3 | 0 | 0 | 1
COc1ccc(S(=O)(=O)N2CCN(C(=O)COc3ccc(C)c(C)c3)CC2)cc1OC | 7 | 0 | 1 | 39* | -2 | 0 | 1 | -2
O=C(CSc1ccc2ccccc2n1)N/N=C/c1ccccc1O | 7 | -4 | 3 | · | · | 0 | · | ·
CCN(CC(=O)Nc1ccccc1C(F)(F)F)C(=O)c1ccc(-n2nc(C)c(CCC(=O)OC)c2C)cc1 | -22 | · | 0 | · | · | · | · | ·
